Here are results for 17 compounds from ChEMBL document CHEMBL2424522, “Demonic axe-like conjugated alkynes in combating microbes” (2013).

In brackets after ≈: the same amount, converted by molar mass.

Common to all, as to assay type: functional
The test system of one experiment is Aspergillus niger. The experiment is described as follows: Antifungal activity against Aspergillus niger MTCC 344 at 100 ug/ml after 48 hrs by agar well diffusion method. Particulars: MTCC 344, 48 h, read-out: IZ. The gist of the method: (§1)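 Test samples and DMSO controls incubated at 27 °C for 48 h. Inhibition zone diameter measured in mm. Three to four replicates per treatment.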
(In general: Agar diffusion results depend on both activity and mobility in agar.)

The subject of experiment [1] is Staphylococcus epidermidis. The experiment is described as follows: Antibacterial activity against Staphylococcus epidermidis MTCC 435 by broth dilution method. The gist of the method: (§2)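 Broth dilution per NCCL standards; all phosphorus ylides and conjugated alkynes tested in vitro.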
The test system of a further experiment is Bacillus subtilis. The experiment is described as follows: Antibacterial activity against Bacillus subtilis MTCC 441 by broth dilution method. The gist of the method:
as §2
(Dilution methods test growth across graded concentrations, often in twofold steps.)

In a further experiment the test system is Aspergillus flavus. The experiment is described as follows: Antifungal activity against Aspergillus flavus MTCC 277 at 100 ug/ml after 48 hrs by agar well diffusion method. The following applies: MTCC 277, 48 h, read-out: IZ. The method, boiled down: as §1
The test system of the next experiment is Diutina rugosa. The experiment is described as follows: Antifungal activity against Candida rugosa NCIM 3462 at 100 ug/ml after 48 hrs by agar well diffusion method. Particulars: NCIM 3462, 48 h, read-out: IZ. The method, boiled down: as §1
The next experiment has as its system Candida albicans. The experiment is described as follows: Antifungal activity against Candida albicans MTCC 227 at 100 ug/ml after 48 hrs by agar well diffusion method. Particulars: MTCC 227, 48 h, read-out: IZ. The method, boiled down: as §1
In another experiment the test system is Escherichia coli. The experiment is described as follows: Antibacterial activity against Escherichia coli MTCC 443 by broth dilution method. The gist of the method: as §2
The subject of the next experiment is Staphylococcus aureus. The experiment is described as follows: Antibacterial activity against Staphylococcus aureus MTCC 96 by broth dilution method. The gist of the method:
as §2

The test system of a further experiment is Pseudomonas aeruginosa. The experiment is described as follows: Antibacterial activity against Pseudomonas aeruginosa MTCC 741 by broth dilution method. The gist of the method:
as §2

A further experiment concerns Klebsiella pneumoniae. The experiment is described as follows: Antibacterial activity against Klebsiella pneumoniae MTCC 618 by broth dilution method. The method, boiled down:
as §2

A further experiment concerns Saccharomyces cerevisiae. The experiment is described as follows: Antifungal activity against Saccharomyces cerevisiae MTCC 36 at 100 ug/ml after 48 hrs by agar well diffusion method. The following applies: MTCC 36, 48 h, read-out: IZ. The method, boiled down: as §1

As usually defined, the MIC is the least concentration at which growth counts as inhibited. The low end stands for inhibition by little substance, the high end for a need for much substance.

Turning to `N#CC(C(=O)c1ccc(Cl)nc1)=P(c1ccccc1)(c1ccccc1)c1ccccc1`, the zone of inhibition at 100 µg/mL with Aspergillus niger, with Aspergillus flavus, in the experiment with Diutina rugosa, in the experiment with Candida albicans and in the experiment on Saccharomyces cerevisiae was 0 mm throughout. Further, the MIC (in experiment [1]; in the experiment on Bacillus subtilis; against Escherichia coli; against Staphylococcus aureus; with Pseudomonas aeruginosa; with Klebsiella pneumoniae) was more than 150 µg/mL in each case.

In the case of `CC(C)(C)C(=O)C(C#N)=P(c1ccccc1)(c1ccccc1)c1ccccc1`, the zone of inhibition at 100 µg/mL with Aspergillus niger, with Aspergillus flavus, in the experiment on Diutina rugosa, in the experiment on Candida albicans and in the experiment on Saccharomyces cerevisiae was 0 mm each time. Further, the MIC (in experiment [1]; with Bacillus subtilis; against Escherichia coli; with Staphylococcus aureus; in the experiment on Pseudomonas aeruginosa; with Klebsiella pneumoniae) was more than 150 µg/mL in each case.

For the compound `CC(C)OC(=O)C(C(=O)c1ccco1)=P(c1ccccc1)(c1ccccc1)c1ccccc1`, the zone of inhibition at 100 µg/mL in the experiment on Aspergillus niger, in the experiment on Aspergillus flavus, in the experiment on Diutina rugosa, with Candida albicans and in the experiment with Saccharomyces cerevisiae was 0 mm each time. The MIC (in [1]; in the experiment on Bacillus subtilis; with Escherichia coli; against Staphylococcus aureus; against Pseudomonas aeruginosa; with Klebsiella pneumoniae) was more than 150 µg/mL each time.

As for `CCOC(=O)C(C(=O)c1ccco1)=P(c1ccccc1)(c1ccccc1)c1ccccc1`, the zone of inhibition at 100 µg/mL with Aspergillus niger, with Aspergillus flavus, with Diutina rugosa, in the experiment with Candida albicans and in the experiment on Saccharomyces cerevisiae was 0 mm throughout. Further, the MIC (in experiment [1]; in the experiment on Bacillus subtilis; against Escherichia coli; against Staphylococcus aureus; with Pseudomonas aeruginosa; against Klebsiella pneumoniae) was more than 150 µg/mL each time.

For `CC(C)OC(=O)C(C(=O)c1cc(F)c(Cl)nc1Cl)=P(c1ccccc1)(c1ccccc1)c1ccccc1`, the zone of inhibition at 100 µg/mL in the experiment on Aspergillus niger, in the experiment on Aspergillus flavus, in the experiment with Diutina rugosa, with Candida albicans and in the experiment on Saccharomyces cerevisiae was 0 mm each time. Further, the MIC (in experiment [1]; against Bacillus subtilis; in the experiment with Escherichia coli; against Staphylococcus aureus; in the experiment with Pseudomonas aeruginosa; in the experiment on Klebsiella pneumoniae) was more than 150 µg/mL throughout.

Take `N#CC(C(=O)c1ccco1)=P(c1ccccc1)(c1ccccc1)c1ccccc1`: the zone of inhibition at 100 µg/mL in the experiment with Aspergillus niger, in the experiment with Aspergillus flavus, in the experiment with Diutina rugosa, in the experiment on Candida albicans and with Saccharomyces cerevisiae was 0 mm throughout. Besides, the MIC (in [1]; against Bacillus subtilis; against Escherichia coli; against Staphylococcus aureus; against Pseudomonas aeruginosa; in the experiment on Klebsiella pneumoniae) was more than 150 µg/mL in each case.

On to `N#CC(C(=O)c1cc(F)c(Cl)nc1Cl)=P(c1ccccc1)(c1ccccc1)c1ccccc1`, for which the zone of inhibition at 100 µg/mL in the experiment on Aspergillus niger, in the experiment on Aspergillus flavus, in the experiment on Diutina rugosa, in the experiment with Candida albicans and in the experiment on Saccharomyces cerevisiae was 0 mm each time. Also, the MIC (in experiment [1]; in the experiment with Bacillus subtilis; against Escherichia coli; in the experiment on Staphylococcus aureus; in the experiment on Pseudomonas aeruginosa; against Klebsiella pneumoniae) was more than 150 µg/mL each time.

With `CCOC(=O)C(C(=O)c1ccc(Cl)nc1)=P(c1ccccc1)(c1ccccc1)c1ccccc1`, the zone of inhibition at 100 µg/mL with Aspergillus niger, in the experiment on Aspergillus flavus, in the experiment with Diutina rugosa, with Candida albicans and in the experiment on Saccharomyces cerevisiae was 0 mm each time. For the same compound, the MIC (in experiment [1]; in the experiment with Bacillus subtilis; against Escherichia coli; with Staphylococcus aureus; against Pseudomonas aeruginosa; in the experiment with Klebsiella pneumoniae) was more than 150 µg/mL throughout.

Regarding `CC1(C)S[C@@H]2[C@H](NC(=O)Cc3ccccc3)C(=O)N2[C@H]1C(=O)O` [PENICILLIN G], the MIC was 3.12 µg/mL (≈ 9.35 µM) in [1]; 1.56 µg/mL (≈ 4.67 µM) in the experiment on Bacillus subtilis; 12.5 µg/mL (≈ 37.4 µM) with Escherichia coli; 1.56 µg/mL (≈ 4.67 µM) against Staphylococcus aureus; 12.5 µg/mL (≈ 37.4 µM) against Pseudomonas aeruginosa; 6.25 µg/mL (≈ 18.7 µM) in the experiment on Klebsiella pneumoniae.

Take `Cc1ccccc1C(=O)C(C#N)=P(c1ccccc1)(c1ccccc1)c1ccccc1`: the zone of inhibition at 100 µg/mL in the experiment with Aspergillus niger, with Aspergillus flavus, in the experiment with Diutina rugosa, in the experiment with Candida albicans and in the experiment with Saccharomyces cerevisiae was 0 mm throughout. Also, the MIC (in [1]; against Bacillus subtilis; in the experiment with Escherichia coli; with Staphylococcus aureus; in the experiment with Pseudomonas aeruginosa; in the experiment with Klebsiella pneumoniae) was more than 150 µg/mL in each case.

Turning to `CN[C@@H]1[C@H](O[C@H]2[C@H](O[C@H]3[C@H](O)[C@@H](O)[C@H](N=C(N)N)[C@@H](O)[C@@H]3N=C(N)N)O[C@@H](C)[C@]2(O)C=O)O[C@@H](CO)[C@H](O)[C@H]1O` [STREPTOMYCIN], the MIC is 3.12 µg/mL (≈ 5.37 µM) in [1]; 6.25 µg/mL (≈ 10.7 µM) in the experiment on Bacillus subtilis; 6.25 µg/mL (≈ 10.7 µM) in the experiment on Escherichia coli; 6.25 µg/mL (≈ 10.7 µM) in the experiment on Staphylococcus aureus; 1.56 µg/mL (≈ 2.69 µM) against Pseudomonas aeruginosa; 3.12 µg/mL (≈ 5.37 µM) against Klebsiella pneumoniae.

Take `CC(C)OC(=O)C(C(=O)c1ccc(Cl)nc1)=P(c1ccccc1)(c1ccccc1)c1ccccc1`: the zone of inhibition at 100 µg/mL in the experiment on Aspergillus niger, in the experiment on Aspergillus flavus, in the experiment with Diutina rugosa, in the experiment on Candida albicans and with Saccharomyces cerevisiae was 0 mm in each case. Also, the MIC (in [1]; with Bacillus subtilis; against Escherichia coli; with Staphylococcus aureus; with Pseudomonas aeruginosa; in the experiment on Klebsiella pneumoniae) was more than 150 µg/mL each time.

Consider `CCOC(=O)C(C(=O)c1cc(F)c(Cl)nc1Cl)=P(c1ccccc1)(c1ccccc1)c1ccccc1`, for which the zone of inhibition at 100 µg/mL in the experiment with Aspergillus niger, in the experiment on Aspergillus flavus, with Diutina rugosa, with Candida albicans and in the experiment with Saccharomyces cerevisiae was 0 mm each time. Besides, the MIC (in experiment [1]; in the experiment with Bacillus subtilis; in the experiment with Escherichia coli; with Staphylococcus aureus; in the experiment with Pseudomonas aeruginosa; with Klebsiella pneumoniae) was more than 150 µg/mL throughout.

For the compound `N#CC(C(=O)c1cccnc1Cl)=P(c1ccccc1)(c1ccccc1)c1ccccc1`, the zone of inhibition at 100 µg/mL in the experiment on Aspergillus niger, in the experiment with Aspergillus flavus, with Diutina rugosa, with Candida albicans and with Saccharomyces cerevisiae was 0 mm each time. The minimum inhibitory concentration (MIC) (in experiment [1]; against Bacillus subtilis; against Escherichia coli; in the experiment with Staphylococcus aureus; in the experiment on Pseudomonas aeruginosa; in the experiment on Klebsiella pneumoniae) was more than 150 µg/mL each time.

Regarding `CCOC(=O)C(C(=O)C(C)(C)C)=P(c1ccccc1)(c1ccccc1)c1ccccc1`, the zone of inhibition at 100 µg/mL in the experiment on Aspergillus niger, in the experiment with Aspergillus flavus, in the experiment on Diutina rugosa, in the experiment with Candida albicans and in the experiment on Saccharomyces cerevisiae was 0 mm throughout. For the same compound, the MIC (in experiment [1]; with Bacillus subtilis; with Escherichia coli; against Staphylococcus aureus; in the experiment with Pseudomonas aeruginosa; with Klebsiella pneumoniae) was more than 150 µg/mL in each case.

Consider `CCOC(=O)C(C(=O)c1ccccc1C)=P(c1ccccc1)(c1ccccc1)c1ccccc1`, for which the zone of inhibition at 100 µg/mL in the experiment on Aspergillus niger, in the experiment with Aspergillus flavus, with Diutina rugosa, in the experiment with Candida albicans and in the experiment on Saccharomyces cerevisiae was 0 mm in each case. For the same compound, the minimal inhibitory concentration (MIC) (in experiment [1]; with Bacillus subtilis; against Escherichia coli; in the experiment on Staphylococcus aureus; in the experiment with Pseudomonas aeruginosa; with Klebsiella pneumoniae) was more than 150 µg/mL each time.

Turning to `CCOC(=O)C(C(=O)c1cccnc1Cl)=P(c1ccccc1)(c1ccccc1)c1ccccc1`, the zone of inhibition at 100 µg/mL with Aspergillus niger, with Aspergillus flavus, with Diutina rugosa, in the experiment with Candida albicans and in the experiment with Saccharomyces cerevisiae was 0 mm throughout. For the same compound, the MIC (in [1]; in the experiment on Bacillus subtilis; in the experiment on Escherichia coli; in the experiment with Staphylococcus aureus; in the experiment with Pseudomonas aeruginosa; against Klebsiella pneumoniae) was more than 150 µg/mL in each case.
